# High-throughput results from PubChem BioAssay.
# CSC inhib: cancer stem cell viability inhibitors, primary screen, luminescence | cancer stem cell-like cells viability | inhibition, % at 7.5 µM | 1.1% of 300,000 active | AID 2717, 2010; in the data active = inhibition above about 75%; tested in HMLE shEcad cells
# Beta cell apopt: inhibitors of cytokine-induced beta cell apoptosis, primary screen, luminescence; INS-1E cytokine-induced death, ATP luminescence, 48 h; percent of positive-control rescue, neutral wells zero; protection from apoptosis, % (test concentration not listed); 0.8% of 300,000 active; AID 435005, 2010;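 active = Every replicate reaches about 75%, or at least half do and their mean reaches it too, limit read from the data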;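 note: higher means more ATP so stronger rescue from cytokine killing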
# UPR XBP1 act: activators of adaptive XBP1 UPR arm, primary screen, cell-based, CHO-XBP1 luciferase reporter, luminescence, uHTS; activation, % at 20 µM; 0.33% of 330,000 active; IRE1-XBP1 UPR activation; percent of tunicamycin response, DMSO as zero;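 active = versus positive control, 20 µM dose yields 30% or more activation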
#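 Signal: luciferase luminescence; Assay system: CHO-XBP1 luciferase reporter cells; Amount: one thousand reporter cells per well; Dosing: 20 µM single concentration, DMSO 1%; Benchmarks: high control tunicamycin 10 µg/mL final, low control DMSO vehicle only; Schedule: 6 h compound exposure at 37 °C, 5% CO2; Evaluation: percent activation relative to tunicamycin reference.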
# Mdm2 MdmX PPI: inhibitors of human Mdm2-MdmX association, primary screen, cell-based, luminescence, split luciferase, SaOS-2, uHTS. Protein Mdm4 (Homo sapiens) + E3 ubiquitin-protein ligase Mdm2 (Homo sapiens), …. inhibition, % at 8 µM. 3% of 330,000 active. SaOS-2 split-luciferase Mdm2/MdmX complementation;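 active = inhibition of at least 50% at 8 µM in the primary screen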
# Target sequence (O15151 whole entry, looked up): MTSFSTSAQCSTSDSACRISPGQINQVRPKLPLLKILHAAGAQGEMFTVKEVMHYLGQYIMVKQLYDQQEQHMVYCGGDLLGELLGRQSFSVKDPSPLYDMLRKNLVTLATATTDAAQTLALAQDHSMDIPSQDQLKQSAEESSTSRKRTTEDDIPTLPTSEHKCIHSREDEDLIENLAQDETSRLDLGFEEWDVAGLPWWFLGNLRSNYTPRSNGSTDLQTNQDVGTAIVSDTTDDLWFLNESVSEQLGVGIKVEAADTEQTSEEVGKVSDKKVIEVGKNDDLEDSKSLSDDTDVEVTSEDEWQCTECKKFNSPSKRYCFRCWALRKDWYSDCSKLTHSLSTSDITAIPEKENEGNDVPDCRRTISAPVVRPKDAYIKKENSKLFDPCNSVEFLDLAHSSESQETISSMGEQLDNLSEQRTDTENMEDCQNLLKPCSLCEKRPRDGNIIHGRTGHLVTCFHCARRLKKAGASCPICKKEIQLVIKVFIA
# Target sequence (Q00987 whole entry, looked up): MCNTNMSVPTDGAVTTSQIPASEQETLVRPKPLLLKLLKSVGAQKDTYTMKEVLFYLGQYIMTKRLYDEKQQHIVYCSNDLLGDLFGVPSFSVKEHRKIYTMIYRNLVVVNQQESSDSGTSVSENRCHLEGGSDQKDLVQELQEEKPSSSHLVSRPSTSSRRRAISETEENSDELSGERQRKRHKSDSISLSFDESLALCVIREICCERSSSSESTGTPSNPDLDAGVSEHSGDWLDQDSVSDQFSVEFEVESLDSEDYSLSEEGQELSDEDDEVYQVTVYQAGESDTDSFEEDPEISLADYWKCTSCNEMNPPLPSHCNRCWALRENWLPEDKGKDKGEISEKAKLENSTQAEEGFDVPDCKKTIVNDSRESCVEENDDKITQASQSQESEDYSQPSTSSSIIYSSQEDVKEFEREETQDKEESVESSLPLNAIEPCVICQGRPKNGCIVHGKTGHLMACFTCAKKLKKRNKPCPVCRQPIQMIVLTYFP
# UPR CHOP act: activators of apoptotic CHOP UPR arm, primary screen, cell-based, CHO-CHOP luciferase reporter, luminescence, uHTS | AID 449763, 2010 | activation, % at 10 µM | UPR activation; percent of tunicamycin response over DMSO baseline | 0.34% of 330,000 active;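 active = at 10 µM dose, activation of 40% or more, normalized to positive control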
#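 System: CHO CHOP reporter cells. Amount: 500 cells per well. Buffer or medium: F12 medium, 10% FBS. Compound dosing: one dose, 10 µM in 0.5% DMSO. Incubation: 6 h compound exposure at 37 °C after overnight seeding. Technique: Steady-Glo luciferase luminescence. Benchmarks: tunicamycin and DMSO controls.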
# SKKanGAS inh: S. pyogenes SKKanGAS growth inhibitors in kanamycin, primary screen, streptokinase expression inhibitor project, SKKanGAS strain, BacTiter-Glo luminescence. 6 h. inhibition, % at 7.5 µM. 1.3% of 300,000 active. AID 1662, 2009;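 active = mean replicate score, as percent of positive control median, at least 50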;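 note: strain carries kanamycin resistance gene driven by streptokinase promoter and grows in 40 µg/ml kanamycin; loss of luminescence reflects streptokinase promoter inhibition or plain growth inhibition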
# Mdm2-MdmX conf: Mdm2-MdmX complex disruptors, retested hits, confirmation, luminescence, single concentration. Mdm2-MdmX binding, luminescent assay. AID 489028, 2010. 55% of 10,000 active. shares compounds with Mdm2 MdmX PPI. inhibition, % at 8 µM; in the data active = inhibition above about 40%
# FLuc counter: full-length luciferase signal inhibition, confirmation, counter-screen for Mdm2/MdmX interaction inhibitor project, cell-based, single concentration, SaOS-2. shares compounds with Mdm2 MdmX PPI. SaOS-2 full-length luciferase counterscreen, luminescence. inhibition, % at 8 µM. 77% of 6,200 active. AID 504607, 2011;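 active = mean inhibition at 8 µM reaching about 37%, which flags the compound as non-specific, limit read from the data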;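 note: p53-null SaOS-2 cells with luciferase driven by a doxycycline-inducible promoter; compound on cells about two nights before reading with doxycycline added after day one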
# Hits are given with their value; n = inactive; x = no result shown. A selection: hits, their analogues and other compounds. The true share with any hit is near 4.8%.
SMILES,CSC inhib,Beta cell apopt,UPR XBP1 act,Mdm2 MdmX PPI,UPR CHOP act,SKKanGAS inh,Mdm2-MdmX conf,FLuc counter
CNC(=O)c1c(NC(=O)CCS(=O)(=O)c2ccc(C)cc2)sc2c1CCN(C(=O)OC)C2,n,x,n,n,n,n,x,x
CCOc1cccc(/C=N/NC(=S)Nc2ccccc2[N+](=O)[O-])c1O,n,n,n,84.6,n,73.2,83.3,48.8
O=C(Nc1nccs1)c1nc[nH]c1C(=O)NCc1ccccc1,n,n,n,50.7,n,x,n,x
Nc1ccc(NC(=O)c2cccc(C(=O)Nc3ccc(N)cc3Cl)c2)c(Cl)c1,n,n,n,n,n,n,x,x
O=c1c2cn[nH]c2nc(SCc2cc(=O)n3cc(Br)ccc3n2)n1-c1ccc(Br)cc1,x,n,n,n,n,n,x,x
CCOc1ccc(Br)cc1S(=O)(=O)Nc1cccnc1,n,n,n,n,n,n,x,x
COC(=O)c1c(NC(=O)Cc2ccc(OC)c(S(=O)(=O)N3CCOCC3)c2)sc(C)c1C,n,n,n,n,n,n,x,x
Cc1nc(SCC(=O)Nc2ccc(CN3CCCC3)cc2)c2c(C)c(C)sc2n1,x,n,n,84,n,x,n,64
CC(C)CC(=O)N1CCN(Cc2ccccc2Cl)CC1,n,n,n,n,n,n,x,x
CC(=O)N1CCN(C(=O)CSc2nc3c(cnn3-c3ccccc3)c(=O)[nH]2)CC1,n,n,n,n,n,n,x,x
Oc1ccc(C[C@H]2CNCCN2CCc2cc(C(F)(F)F)cc(C(F)(F)F)c2)cc1,n,n,n,57.7,n,n,n,x
COc1ccc(Cn2c(CCC(=O)NCCC(C)C)nc3ncccc3c2=O)cc1,n,n,n,n,n,n,x,x
CN(Cc1cccc(C(F)(F)F)c1)C(=O)C1CCC(=O)N(CC2CCCCC2)C1 (stereo not drawn),n,n,n,n,n,n,x,x
Cn1nc(-c2ccc(Cl)cc2)c2cc(C(=O)N3CCN(c4ccccc4)CC3)sc21,n,x,n,n,n,n,x,x
Nc1ncn(C2O[C@H](CO)[C@@H](O)[C@H]2O)c(=O)n1 (stereo partly drawn),n,n,n,53.6,n,x,64.5,56.8
C[C@@H]1CN([C@H](C)CO)C(=O)c2cc(NC(=O)Cc3ccccc3)ccc2O[C@H]1CN(C)Cc1ccc(Oc2ccccc2)cc1,n,n,n,73,n,x,n,x
O=C(C1=C[C@@H](c2csc3ccccc23)C[C@@H](OCc2ccc(CO)cc2)O1)N1CCN(Cc2ccccc2)CC1,n,x,n,n,n,n,x,x
Cc1cccc2cc(CN(C(=O)c3cnccn3)C3CCCCC3)c(Cl)nc12,n,n,n,84,n,n,83,36
COC(=O)c1ccc(/C=C2\CCn3c2nc2cc(C(=O)O)ccc2c3=O)cc1,n,n,n,n,n,n,x,x
Cc1ccc(Sc2c(CO)c(-c3ccccc3)nn2C)cc1,n,n,n,51,n,n,47,92
COc1ccc(-c2cc(=O)oc3c(C)c(O)ccc23)cc1,n,n,n,65,n,n,81,53
CC(NC(=O)COC(=O)C1(C)CC1(Cl)Cl)c1ccccc1 (stereo not drawn),n,n,n,n,n,x,x,x
CCCSc1nnc(Sc2nnnn2-c2ccccc2)s1,n,x,n,65.9,n,n,63.5,56.0
Cc1nn(Cc2ccccc2Cl)c(C)c1C(=O)Nc1nnc(C2CC2)s1,n,x,n,79,n,n,n,x
O=C(NCC1CC1)C1(C(F)(F)F)CC(CCCO)CCCO1 (stereo not drawn),n,n,n,n,n,n,x,x
SMILES,CSC inhib,Beta cell apopt,UPR XBP1 act,Mdm2 MdmX PPI,UPR CHOP act,SKKanGAS inh,Mdm2-MdmX conf,FLuc counter
O=C(Oc1c(CN2CCOCC2)cc(Cl)c2cccnc12)c1ccccc1Br,n,97,n,52,n,n,n,x
C[C@@H]1CN([C@@H](C)CO)C(=O)c2cc(NC(=O)Nc3ccc(F)cc3)ccc2O[C@@H]1CN(C)Cc1ccc(Oc2ccccc2)cc1,137,n,n,94,n,x,n,x
COc1ccc(Nc2nc(-c3cccc([N+](=O)[O-])c3)nc3ccccc23)cc1,123.7,n,n,55.1,n,n,n,x
CCC(=O)Nc1ccc(Nc2nc(C)c([N+](=O)[O-])c(Nc3ccc(NC(=O)CC)cc3)n2)cc1,n,x,n,64,n,66,74,80
CC(=O)Nc1ccc(Nc2nc(-c3c(C)nc4ccccn34)cs2)cc1,n,n,n,66,n,n,47,66
COC(=O)CSc1nc2ccc(NC(=O)CSc3nnnn3Cc3ccccc3)cc2s1,n,n,n,94,n,n,n,x
CN1CCN(CCC=C2c3ccccc3Sc3ccc(S(=O)(=O)N(C)C)cc32)CC1,n,n,n,50.5,n,x,n,x
COc1ccc(Nc2oc(COc3ccc(Cl)cc3)nc2C#N)cc1,n,n,n,61.4,n,n,43.8,76.8
CCN1C(=O)Nc2cccc3cccc1c23,n,n,n,84,n,n,62,57
O=c1c2ccccc2nc(N/N=C/c2c(O)ccc3ccccc23)n1O,111.6,98.1,n,71.2,n,n,68.4,n
C#CCOCCOCCOCCNc1nc(N2CCN(C(=O)CCCCCCCCCCNC(=O)[C@H]([C@@H](C)CC)n3cc(CCCCCN)nn3)CC2)nc(N2CCN(C(=O)CCCCCCCCCCNC(=O)[C@@H]([C@H](C)CC)n3cc(CCCCCN)nn3)CC2)n1,167,115,32,100,n,x,63,n
CC(C)(C)OC(=O)C[C@H]1C/C=C\C[C@H](CC(=O)N[C@H](CO)Cc2ccccc2)C(=O)N[C@H](Cc2ccccc2)COC1=O,n,n,n,n,n,x,x,x
Cc1cccc2sc(N(CCN(C)C)C(=O)/C=C/c3cccs3)nc12,n,n,n,63,n,n,n,x
CN1C(=O)[C@@H]2[C@H](C1=O)[C@@H]1C(=O)Nc3ccccc3C(=O)N1[C@@H]2c1ccc(Br)cc1,n,n,n,n,n,n,x,x
CC(=O)OC[C@H]1O[C@@H](n2ncc(=O)[nH]c2=O)[C@H](OC(C)=O)[C@@H]1OC(C)=O,n,n,n,79.8,n,n,59.1,n
Cn1nc(-c2ccc(Cl)cc2)c2cc(C(=O)N3CCN(c4ccccn4)CC3)sc21,n,n,n,55,n,n,n,x
COc1ccc(C23CC4CC(CC(C4)C2)C3)cc1C(=O)NCCN(C)C,n,n,n,62,n,n,n,x
